# Reference: ChEMBL document CHEMBL1143775, “Convenient one pot synthesis of some novel derivatives of thiazolo[2,3-b]dihydropyrimidinone possessing 4-methylthiophenyl moiety and evaluation of their antibacterial and antifungal activities” (2007)
# What was measured:
# Format in all cases: functional
# Escherichia coli [1] = assay: Antibacterial activity against Escherichia coli ATCC 25922
# Summary of the method: (§1)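 Compound-loaded discs were placed on nutrient agar inoculated separately with fresh bacterial strains. Plates were incubated at 37 °C for 24 h with separate solvent and growth controls. Zone of inhibition and MIC were measured. Ciprofloxacin was the reference drug.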
# Klebsiella pneumoniae [2] = assay: Antibacterial activity against Klebsiella pneumoniae; summary of the method: as §1
# Pseudomonas aeruginosa [3] = assay: Antibacterial activity against Pseudomonas aeruginosa ATCC 27853; summary of the method: as §1
# Candida albicans [4] = assay: Antifungal activity against Candida albicans NCIM 3100 at 10 ug/ml; conditions: read-out: IZ
# Summary of the method: (§2)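 Serial dilution method on Sabouraud agar (peptone, D-glucose, agar; pH 5.7) seeded with a saline spore suspension made from a loopful of each strain. Plates were dried for 1 h at incubator temperature. Test solutions in DMSO went into punched wells, with a DMSO control. Incubation was at 37 °C for 3–4 days. Zone of inhibition and MIC were read against ciclopiroxolamine as standard.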
# Staphylococcus aureus [5] = assay: Antibacterial activity against Staphylococcus aureus ATCC 25923 at 10 ug/ml by disk diffusion method; conditions: read-out: IZ; summary of the method: as §1
# Klebsiella pneumoniae [6] = assay: Antibacterial activity against Klebsiella pneumoniae at 10 ug/ml; conditions: read-out: IZ; summary of the method: as §1
# Pseudomonas aeruginosa [7] = assay: Antibacterial activity against Pseudomonas aeruginosa ATCC 27853 at 10 ug/ml; conditions: read-out: IZ; summary of the method: as §1
# Aspergillus fumigatus [8] = assay: Antifungal activity against Aspergillus fumigatus NCIM 902 by dilution method; summary of the method: as §2
# Talaromyces marneffei [9] = assay: Antifungal activity against Penicillium marneffei by dilution method; summary of the method: as §2
# Talaromyces marneffei [10] = assay: Antifungal activity against Penicillium marneffei at 10 ug/ml; conditions: read-out: IZ; summary of the method: as §2
# Staphylococcus aureus [11] = assay: Antibacterial activity against Staphylococcus aureus ATCC 25923; summary of the method: as §1
# Aspergillus fumigatus [12] = assay: Antifungal activity against Aspergillus fumigatus NCIM 902 at 10 ug/ml; conditions: read-out: IZ; summary of the method: as §2
# Escherichia coli [13] = assay: Antibacterial activity against Escherichia coli ATCC 25922 at 10 ug/ml; conditions: read-out: IZ; summary of the method: as §1
# Candida albicans [14] = assay: Antifungal activity against Candida albicans NCIM 3100 by dilution method; summary of the method: as §2
# Aspergillus flavus [15] = assay: Antifungal activity against Aspergillus flavus NCIM 524 at 10 ug/ml; conditions: read-out: IZ; summary of the method: as §2
# Aspergillus flavus [16] = assay: Antifungal activity against Aspergillus flavus NCIM 524 by dilution method; summary of the method: as §2
MIC (Escherichia coli [1]) [µg/mL],MIC (Klebsiella pneumoniae [2]) [µg/mL],MIC (Pseudomonas aeruginosa [3]) [µg/mL],MIC (Aspergillus fumigatus [8]) [µg/mL],MIC (Talaromyces marneffei [9]) [µg/mL],MIC (Staphylococcus aureus [11]) [µg/mL],MIC (Candida albicans [14]) [µg/mL],MIC (Aspergillus flavus [16]) [µg/mL],SMILES,zone of inhibition at 10 µg/mL (Candida albicans [4]) [mm],zone of inhibition at 10 µg/mL (Staphylococcus aureus [5]) [mm],zone of inhibition at 10 µg/mL (Klebsiella pneumoniae [6]) [mm],zone of inhibition at 10 µg/mL (Pseudomonas aeruginosa [7]) [mm],zone of inhibition at 10 µg/mL (Talaromyces marneffei [10]) [mm],zone of inhibition at 10 µg/mL (Aspergillus fumigatus [12]) [mm],zone of inhibition at 10 µg/mL (Escherichia coli [13]) [mm],zone of inhibition at 10 µg/mL (Aspergillus flavus [15]) [mm]
25,6,6,12.5,6,12.5,6,12.5,CCOC(=O)C1=C(C)N=c2s/c(=C\c3ccc(-c4ccc(Cl)cc4Cl)o3)c(=O)n2C1c1ccc(SC)cc1 (configuration not stated),20,19,20,23,18,10,11,18
25,6,6,6,12.5,25,6,12.5,CCOC(=O)C1=C(C)N=c2s/c(=C\c3ccc(OC)cc3)c(=O)n2C1c1ccc(SC)cc1 (configuration not stated),20,12,21,24,12,21,10,17
12.5,12.5,6,6,6,12.5,12.5,25,CCOC(=O)C1=C(C)N=c2s/c(=C\c3ccc(O)c(OC)c3)c(=O)n2C1c1ccc(SC)cc1 (configuration not stated),10,20,18,23,19,21,18,11
25,12.5,12.5,12.5,12.5,12.5,12.5,25,CCOC(=O)C1=C(C)N=c2s/c(=C\c3ccc(Cl)cc3Cl)c(=O)n2C1c1ccc(SC)cc1 (configuration not stated),12,18,10,13,10,11,11,10
25,12.5,12.5,12.5,12.5,25,12.5,25,CCOC(=O)C1=C(C)N=c2s/c(=C\c3ccc4c(c3)OCO4)c(=O)n2C1c1ccc(SC)cc1 (configuration not stated),11,10,10,10,10,12,10,12
25,12.5,12.5,12.5,12.5,25,12.5,25,CCOC(=O)C1=C(C)N=c2s/c(=C\c3ccc(Cl)cc3)c(=O)n2C1c1ccc(SC)cc1 (configuration not stated),11,10,10,12,10,11,10,12
25,12.5,12.5,12.5,12.5,25,12.5,25,CCOC(=O)C1=C(C)N=c2s/c(=C\c3ccc(O)cc3)c(=O)n2C1c1ccc(SC)cc1 (configuration not stated),10,12,12,15,12,10,12,10
